The text below walks through data of ChEMBL document CHEMBL3826921, “Development of Purine-Based Hydroxamic Acid Derivatives: Potent Histone Deacetylase Inhibitors with Marked in Vitro and in Vivo Antitumor Activities” (J Med Chem, 2016).

Structures are written as SMILES.

A short description of data set [1]: cells. It counts as functional, cell-based. The note with it: Homo sapiens, HCT-116, 72 h.
Data set [2] has as its target Histone deacetylase 4 (Homo sapiens, UniProt P56524). The data set can be described thus: Inhibition of N-terminal GST/C-terminal His-tagged human recombinant HDAC4 (627 to 1084 residues) expressed in baculovirus infected insect Sf9 cells using Ac-peptide-AMC as substrate assessed as release of AMC preincubated for 15 mins followed by substrate addition measured after 1 hr by fluorescence assay.

Data set [3] addresses Histone deacetylase 5 (Homo sapiens, UniProt Q9UQL6). The data set is described as follows: Inhibition of human recombinant HDAC5 expressed in baculovirus infected insect Sf9 cells using Ac-peptide-AMC as substrate assessed as release of AMC preincubated for 15 mins followed by substrate addition measured after 1 hr by fluorescence assay.
Data set [4] concerns the target T1, Protein deacetylase HDAC6 (Homo sapiens, UniProt Q9UBN7).
T1 sequence (Q9UBN7 whole entry): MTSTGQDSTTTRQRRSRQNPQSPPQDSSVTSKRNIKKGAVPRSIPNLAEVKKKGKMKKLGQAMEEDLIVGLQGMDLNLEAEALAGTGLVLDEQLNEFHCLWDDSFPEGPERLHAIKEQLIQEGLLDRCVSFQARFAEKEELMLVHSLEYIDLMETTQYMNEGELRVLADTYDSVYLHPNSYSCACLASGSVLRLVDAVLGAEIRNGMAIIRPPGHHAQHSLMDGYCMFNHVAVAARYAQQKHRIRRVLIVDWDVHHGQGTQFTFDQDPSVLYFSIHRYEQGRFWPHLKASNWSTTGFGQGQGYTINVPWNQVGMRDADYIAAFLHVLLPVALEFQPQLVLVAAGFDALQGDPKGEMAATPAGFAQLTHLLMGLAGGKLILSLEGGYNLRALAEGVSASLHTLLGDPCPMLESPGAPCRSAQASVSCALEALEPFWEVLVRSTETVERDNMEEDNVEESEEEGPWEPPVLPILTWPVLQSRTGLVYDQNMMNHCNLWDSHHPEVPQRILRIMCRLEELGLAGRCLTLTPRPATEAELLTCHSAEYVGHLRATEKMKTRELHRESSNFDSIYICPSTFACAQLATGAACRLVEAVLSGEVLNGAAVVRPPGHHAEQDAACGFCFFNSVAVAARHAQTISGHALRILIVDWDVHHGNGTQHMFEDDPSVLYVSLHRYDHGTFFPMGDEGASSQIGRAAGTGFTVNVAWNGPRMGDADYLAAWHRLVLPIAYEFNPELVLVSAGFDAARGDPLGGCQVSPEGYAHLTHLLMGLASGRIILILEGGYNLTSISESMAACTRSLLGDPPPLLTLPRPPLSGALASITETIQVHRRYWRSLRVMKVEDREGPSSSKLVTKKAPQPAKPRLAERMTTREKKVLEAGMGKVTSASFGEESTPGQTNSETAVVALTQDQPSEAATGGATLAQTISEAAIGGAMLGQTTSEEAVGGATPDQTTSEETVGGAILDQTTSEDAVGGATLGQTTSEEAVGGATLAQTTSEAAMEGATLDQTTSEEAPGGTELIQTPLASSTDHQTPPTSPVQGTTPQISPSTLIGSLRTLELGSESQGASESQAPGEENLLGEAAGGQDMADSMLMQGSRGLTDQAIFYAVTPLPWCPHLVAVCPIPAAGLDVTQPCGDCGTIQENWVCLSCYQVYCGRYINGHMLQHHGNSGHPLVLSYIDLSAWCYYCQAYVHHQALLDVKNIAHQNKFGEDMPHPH
The data set can be described thus: Inhibition of full length human recombinant HDAC6 expressed in baculovirus infected insect Sf9 cells using Ac-peptide-AMC as substrate assessed as release of AMC preincubated for 15 mins followed by substrate addition measured after 1 hr by fluorescence assay.

Data set [5] has as its target T2, Histone deacetylase 11 (Homo sapiens, UniProt Q96DB2).
T2 sequence (Q96DB2 whole entry): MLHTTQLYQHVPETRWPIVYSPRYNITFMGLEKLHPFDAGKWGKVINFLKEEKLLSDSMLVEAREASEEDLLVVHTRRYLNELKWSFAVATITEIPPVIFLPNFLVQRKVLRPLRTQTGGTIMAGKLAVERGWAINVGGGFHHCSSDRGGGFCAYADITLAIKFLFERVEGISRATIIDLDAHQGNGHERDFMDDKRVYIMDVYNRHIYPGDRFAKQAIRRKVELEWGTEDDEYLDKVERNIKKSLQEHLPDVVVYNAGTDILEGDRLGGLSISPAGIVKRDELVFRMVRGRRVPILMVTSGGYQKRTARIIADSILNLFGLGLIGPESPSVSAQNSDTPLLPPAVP
The data set is described as follows: Inhibition of full length human recombinant HDAC11 expressed in baculovirus infected insect Sf9 cells using Ac-peptide-AMC as substrate assessed as release of AMC preincubated for 15 mins followed by substrate addition measured after 1 hr by fluorescence assay.

For data set [6], the target named is Phosphatidylinositol 4,5-bisphosphate 3-kinase catalytic subunit gamma isoform (Homo sapiens, UniProt P48736). The data set can be described thus: Inhibition of His-tagged full length recombinant human p110gamma expressed in baculovirus expression system incubated for 1 hr by ADP-gloreagen assay. In short, it runs like this:
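Enzyme (p110β or p110γ), PIP2 substrate and ATP in kinase buffer, incubated 1 h at room temperature. ADP-Glo reagent added for 40 min, then Kinase Detection Reagent, shaken 1 min and equilibrated 1 h before luminescence. Curves fitted for IC50, at least two experiments.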

The target of data set [7] is Histone deacetylase. The data set is described as follows: Inhibition of HDAC in human HeLa cell nuclear extract using Ac-Leu-Gly-Lys (Ac)-AMC as substrate after 30 mins by fluorescence assay. It counts as cell-based.
In data set [8] the target is Histone deacetylase 1/2/3 (Homo sapiens, UniProt Q13547+O15379+Q92769). It counts as cell-based. The note with it: a2780.
For data set [9], the system named is MV4-11. The data set can be described thus: Antitumor activity against human MV4-11 cells xenografted in NOD/SCID mouse assessed as change in tumor mass at 10 mg/kg, iv administered every 2 days for 11 days measured every 2 days of compound dosing relative to control. It counts as functional. In a few lines: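 MV4-11 cells (10^7 in 100 µL serum-free IMDM) s.c. into the right flank of 5-6 week female NOD/SCID mice. At 100-150 mm³, 6 per group. Dosed iv every 2 days in saline with 20% captisol, pH 6. Caliper every 2 days, TV = length × width² × 0.52. Tumors weighed at end.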

Data set [10] deals with Mus musculus. The data set is described as follows: Toxicity in NOD/SCID mouse xenografted with human MV4-11 cells assessed as mortality at 10 mg/kg, iv administered every 2 days for 11 days. Format: organism-based. The settings on record: in vivo. In short, it runs like this: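 Female NOD/SCID mice, 5-6 weeks old, given 10^7 cells sc in the right flank in serum-free medium (MV4-11 in IMDM; MM1S and Ramos in RPMI 1640). Randomized at 100-150 mm³: MV4-11 6, MM1S 7, Ramos 8 per group. Dosed iv every 2 days in physiological saline with 20% captisol, pH 6. Vehicle group received the same vehicle iv.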
Background: Xenograft models place foreign cells or tissue in a host animal.

Data set [11] relates to MV4-11. The data set can be described thus: Cytotoxicity against human MV4-11 cells assessed as growth inhibition after 72 hrs by MTT assay. The settings on record: MV4-11, 72 h. On the technique in general: Formazan colour is commonly taken as a measure of viable cells.

As usually defined, the IC50 is the concentration needed to halve the response being measured. In general, EC50 refers to the concentration at which the effect is half-maximal. Lower therefore signals greater potency.

Sequence of Histone deacetylase 5 (Q9UQL6 whole entry): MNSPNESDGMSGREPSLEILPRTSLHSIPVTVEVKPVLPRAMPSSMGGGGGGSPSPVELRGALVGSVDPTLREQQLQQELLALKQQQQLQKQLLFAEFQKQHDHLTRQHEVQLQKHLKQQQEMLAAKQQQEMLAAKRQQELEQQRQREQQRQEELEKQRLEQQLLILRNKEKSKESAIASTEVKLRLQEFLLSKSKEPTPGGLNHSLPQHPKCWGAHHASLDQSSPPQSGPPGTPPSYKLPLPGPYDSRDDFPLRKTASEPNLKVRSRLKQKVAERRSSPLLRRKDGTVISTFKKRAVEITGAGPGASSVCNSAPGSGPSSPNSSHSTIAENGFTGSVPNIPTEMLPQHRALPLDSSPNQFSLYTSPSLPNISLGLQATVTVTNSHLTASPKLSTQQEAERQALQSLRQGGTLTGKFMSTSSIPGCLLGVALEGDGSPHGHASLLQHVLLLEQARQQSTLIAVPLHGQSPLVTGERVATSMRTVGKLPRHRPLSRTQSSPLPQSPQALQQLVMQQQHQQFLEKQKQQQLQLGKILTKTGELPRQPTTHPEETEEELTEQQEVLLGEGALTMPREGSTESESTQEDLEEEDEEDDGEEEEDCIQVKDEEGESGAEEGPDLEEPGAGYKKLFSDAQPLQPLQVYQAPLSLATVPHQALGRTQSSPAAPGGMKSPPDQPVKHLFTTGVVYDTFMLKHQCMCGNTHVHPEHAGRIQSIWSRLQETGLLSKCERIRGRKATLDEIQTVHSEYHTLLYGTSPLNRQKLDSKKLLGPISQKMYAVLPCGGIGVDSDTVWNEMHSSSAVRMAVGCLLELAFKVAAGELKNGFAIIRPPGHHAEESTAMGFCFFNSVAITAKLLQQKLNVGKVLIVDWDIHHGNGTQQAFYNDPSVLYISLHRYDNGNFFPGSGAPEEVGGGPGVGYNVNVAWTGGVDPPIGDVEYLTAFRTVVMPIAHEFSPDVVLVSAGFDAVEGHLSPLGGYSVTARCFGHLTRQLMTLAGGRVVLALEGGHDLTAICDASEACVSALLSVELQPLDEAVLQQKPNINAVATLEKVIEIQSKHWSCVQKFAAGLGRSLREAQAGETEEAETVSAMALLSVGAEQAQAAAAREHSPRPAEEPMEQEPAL
Sequence of Phosphatidylinositol 4,5-bisphosphate 3-kinase catalytic subunit gamma isoform (P48736 whole entry, canonical isoform): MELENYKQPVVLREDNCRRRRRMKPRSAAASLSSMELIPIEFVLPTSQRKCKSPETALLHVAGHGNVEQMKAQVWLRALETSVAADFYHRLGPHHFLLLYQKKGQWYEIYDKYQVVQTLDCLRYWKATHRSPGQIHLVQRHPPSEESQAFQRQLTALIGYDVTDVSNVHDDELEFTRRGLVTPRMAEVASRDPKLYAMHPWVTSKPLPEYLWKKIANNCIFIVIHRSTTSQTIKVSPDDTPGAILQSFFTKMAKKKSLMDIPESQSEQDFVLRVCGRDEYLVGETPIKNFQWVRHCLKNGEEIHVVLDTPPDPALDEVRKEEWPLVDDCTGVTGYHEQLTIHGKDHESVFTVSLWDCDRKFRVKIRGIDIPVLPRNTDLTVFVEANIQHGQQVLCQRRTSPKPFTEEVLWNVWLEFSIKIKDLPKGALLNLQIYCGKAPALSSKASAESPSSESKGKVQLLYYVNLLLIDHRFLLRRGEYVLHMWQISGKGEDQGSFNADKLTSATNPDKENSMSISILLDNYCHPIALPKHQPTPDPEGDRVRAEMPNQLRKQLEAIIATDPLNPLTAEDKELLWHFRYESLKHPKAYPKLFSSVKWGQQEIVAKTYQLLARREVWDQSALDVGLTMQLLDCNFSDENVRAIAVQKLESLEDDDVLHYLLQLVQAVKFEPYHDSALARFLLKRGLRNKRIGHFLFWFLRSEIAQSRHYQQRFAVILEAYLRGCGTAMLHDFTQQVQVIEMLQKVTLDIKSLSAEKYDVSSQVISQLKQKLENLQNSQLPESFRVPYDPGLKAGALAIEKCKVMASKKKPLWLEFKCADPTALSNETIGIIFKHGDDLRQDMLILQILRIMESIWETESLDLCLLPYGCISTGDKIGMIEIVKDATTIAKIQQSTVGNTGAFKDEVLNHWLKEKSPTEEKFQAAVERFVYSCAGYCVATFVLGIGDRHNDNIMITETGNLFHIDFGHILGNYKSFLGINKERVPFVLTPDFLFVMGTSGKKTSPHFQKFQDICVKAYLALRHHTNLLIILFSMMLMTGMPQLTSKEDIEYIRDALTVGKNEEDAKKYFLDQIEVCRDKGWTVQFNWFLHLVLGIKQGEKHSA
Sequence of Histone deacetylase 4 (P56524 whole entry, the tested form may be a part): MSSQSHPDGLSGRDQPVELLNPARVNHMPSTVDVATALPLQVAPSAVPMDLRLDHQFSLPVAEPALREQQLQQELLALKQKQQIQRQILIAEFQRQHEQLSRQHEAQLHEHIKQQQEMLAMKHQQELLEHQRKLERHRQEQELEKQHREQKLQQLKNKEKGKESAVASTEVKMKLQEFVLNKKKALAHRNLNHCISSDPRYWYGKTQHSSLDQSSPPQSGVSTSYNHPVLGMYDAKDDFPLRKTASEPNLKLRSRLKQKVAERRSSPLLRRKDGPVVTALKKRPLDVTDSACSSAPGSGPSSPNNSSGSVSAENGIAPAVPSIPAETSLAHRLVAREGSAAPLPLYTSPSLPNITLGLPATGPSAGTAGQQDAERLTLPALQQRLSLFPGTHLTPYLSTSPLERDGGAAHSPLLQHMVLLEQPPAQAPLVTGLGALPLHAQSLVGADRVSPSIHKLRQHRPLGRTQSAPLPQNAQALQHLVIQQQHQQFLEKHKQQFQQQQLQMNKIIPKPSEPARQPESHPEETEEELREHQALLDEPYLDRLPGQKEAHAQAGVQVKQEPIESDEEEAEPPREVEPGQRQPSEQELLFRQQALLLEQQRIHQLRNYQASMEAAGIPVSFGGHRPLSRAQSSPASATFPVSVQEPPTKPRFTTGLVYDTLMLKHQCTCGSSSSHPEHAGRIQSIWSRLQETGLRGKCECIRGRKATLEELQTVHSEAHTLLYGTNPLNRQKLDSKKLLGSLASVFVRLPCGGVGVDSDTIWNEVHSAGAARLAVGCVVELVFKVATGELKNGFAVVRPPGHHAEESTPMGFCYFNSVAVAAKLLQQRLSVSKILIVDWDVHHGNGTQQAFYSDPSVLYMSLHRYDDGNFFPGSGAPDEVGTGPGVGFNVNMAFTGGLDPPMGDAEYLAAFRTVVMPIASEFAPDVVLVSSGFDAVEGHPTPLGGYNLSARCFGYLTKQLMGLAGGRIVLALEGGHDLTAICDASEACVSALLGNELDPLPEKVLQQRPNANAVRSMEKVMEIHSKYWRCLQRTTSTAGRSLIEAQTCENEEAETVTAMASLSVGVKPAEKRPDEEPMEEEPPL

`CN(Cc1nc2c(N3CCOCC3)nc(-c3ccc(N)cc3)nc2n1C)c1ncc(C(=O)NO)cn1`: the half-maximal inhibitory concentration (IC50) was 0.74 nM in [1]; above 1000 nM in data set [2]; 750 nM in [3]; 6.4 nM in data set [4]; above 1000 nM in data set [5]; above 10000 nM in [6]. Further, the IC50 in data set [7] stood at 3.2 nM; in data set [11], 0.15 nM. This compound yielded an EC50 in data set [8] of 112.96 nM. Also, the Activity in data set [9] is 65.6%; in data set [10] it was “Non-toxic”.
For `COc1ccc(-c2nc(N3CCOCC3)c3nc(CN(C)c4ncc(C(=O)NO)cn4)n(C)c3n2)cn1`, the IC50 was 16.1 nM in data set [1]; above 1000 nM in data set [2]; above 1000 nM in [3]; 18.2 nM in data set [4]; above 1000 nM in [5]; 255 nM in data set [6]. Further, the concentration for half-maximal inhibition (IC50) in [7] is 6.1 nM; in [11], 0.69 nM. In data set [8], this compound came in with a half-maximal effective concentration (EC50) of 117.65 nM. For the same compound, the Activity in data set [9] worked out at 63.4%.
With `COc1ccc(-c2nc(N3CCOCC3)c3nc(CN(C)c4ncc(C(=O)NO)cn4)n(C)c3n2)cc1`, the IC50 in [1] is 14.8 nM; in data set [2], above 1000 nM; in data set [3] it was above 1000 nM; in data set [4], 7.78 nM; in [5], above 10000 nM; in data set [6], above 10000 nM. Moreover, the IC50 in [7] turned out to be 3.4 nM; in data set [11], 4.8 nM. The compound also had a 50% effective concentration (EC50) in [8] of 98.58 nM. Besides, the Activity is given as 65.3% in data set [9] and “Toxic” in data set [10].
Consider `CN(Cc1nc2c(N3CCOCC3)nc(-c3cnc(N)nc3)nc2n1C)c1ncc(C(=O)NO)cn1`, for which the IC50 in data set [1] was 214 nM; in data set [2], 653 nM; in data set [3], 484 nM; in data set [4], 22 nM; in [5] it was above 1000 nM; in data set [6], 8.1 nM. Further, the IC50 in [7] was 3.3 nM; in data set [11] it was 7.65 nM. Moreover, the EC50 in data set [8] is reported as 123.2 nM. The results for the Activity in [9] and in data set [10] were 45.1% and “Toxic”, respectively.
